Experimental data: ChEMBL document CHEMBL1131628 (J Med Chem, 1998)

How the values were obtained:
Endothelin-1 receptor [1] = biological target: T1, Endothelin-1 receptor (Rattus norvegicus, UniProt P26684); experiment: Binding affinity for endothelin A receptor by measuring its ability to displace [125I]ET1 from prolactin secreting rat pituitary cells(MMQ); type: cell-based, Pituitary gland cell
T1 sequence (P26684 whole entry): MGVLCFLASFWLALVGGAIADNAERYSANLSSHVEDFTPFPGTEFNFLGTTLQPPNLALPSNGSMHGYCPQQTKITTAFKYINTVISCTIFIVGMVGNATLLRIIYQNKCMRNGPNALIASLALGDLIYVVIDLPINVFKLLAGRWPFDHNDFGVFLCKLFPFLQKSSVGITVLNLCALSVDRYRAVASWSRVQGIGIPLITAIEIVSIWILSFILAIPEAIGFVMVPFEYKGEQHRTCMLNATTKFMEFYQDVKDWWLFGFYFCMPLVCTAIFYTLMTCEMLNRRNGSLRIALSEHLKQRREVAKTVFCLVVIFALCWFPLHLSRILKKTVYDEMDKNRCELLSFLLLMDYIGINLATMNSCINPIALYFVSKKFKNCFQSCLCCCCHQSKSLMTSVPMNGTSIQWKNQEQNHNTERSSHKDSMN

[2] = biological target: T2, Endothelin receptor type B (Homo sapiens, UniProt P24530); experiment: Tested for binding affinity for human Endothelin B receptor by measuring its ability to displace [125I]ET-3 from chinese hamster ovary cells(CHO); type: cell-based
T2 sequence (P24530 whole entry): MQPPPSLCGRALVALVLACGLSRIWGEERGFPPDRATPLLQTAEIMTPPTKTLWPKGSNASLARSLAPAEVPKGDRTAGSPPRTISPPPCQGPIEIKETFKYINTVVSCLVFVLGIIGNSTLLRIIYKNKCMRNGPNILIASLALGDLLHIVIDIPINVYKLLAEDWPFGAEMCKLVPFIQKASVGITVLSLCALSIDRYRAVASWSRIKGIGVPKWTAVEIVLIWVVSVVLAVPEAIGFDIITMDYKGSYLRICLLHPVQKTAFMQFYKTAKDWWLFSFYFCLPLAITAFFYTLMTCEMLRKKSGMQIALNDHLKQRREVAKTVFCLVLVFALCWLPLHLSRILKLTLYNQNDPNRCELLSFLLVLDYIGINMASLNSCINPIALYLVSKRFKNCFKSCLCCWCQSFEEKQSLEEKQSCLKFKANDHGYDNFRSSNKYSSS

Endothelin-1 receptor [3] = biological target: T3, Endothelin-1 receptor (Homo sapiens, UniProt P25101); experiment: Tested for binding affinity for human Endothelin A receptor by measuring its ability to displace [125I]ET1 from chinese hamster ovary cells(CHO); type: cell-based
T3 sequence (P25101 whole entry): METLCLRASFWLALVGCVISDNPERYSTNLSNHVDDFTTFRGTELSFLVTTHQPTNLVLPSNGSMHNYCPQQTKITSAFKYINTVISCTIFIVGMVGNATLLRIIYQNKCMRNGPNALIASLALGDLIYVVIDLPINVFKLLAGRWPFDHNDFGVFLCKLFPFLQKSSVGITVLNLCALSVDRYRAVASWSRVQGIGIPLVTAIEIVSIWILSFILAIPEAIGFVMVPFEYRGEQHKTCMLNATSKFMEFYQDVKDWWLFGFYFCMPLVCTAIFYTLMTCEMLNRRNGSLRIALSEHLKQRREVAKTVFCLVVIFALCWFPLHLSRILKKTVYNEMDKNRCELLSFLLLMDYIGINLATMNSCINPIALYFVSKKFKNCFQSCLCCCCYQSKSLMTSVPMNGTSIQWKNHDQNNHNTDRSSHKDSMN

[4] = Pharmacokinetic profile-half life was evaluated in rats upon oral administration; type: ADME, organism-based; conditions: rat, in vivo
Summary of the method: (§1)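 Male Sprague-Dawley rats, n = 4 per group, 10 mg/kg iv (jugular slow bolus) or oral gavage, 10 mg/mL in ethanol–propylene glycol–D5W (20:30:50) with 1 equiv NaOH. Tail-vein plasma taken 0.1 (iv only) to 12 h, assayed by HPLC after extraction. AUC by trapezoidal rule extrapolated to infinity; T1/2 from terminal rate constant; F as oral/iv AUC.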

[5] = Pharmacokinetic profile AUC was evaluated in rats; type: ADME, organism-based; set-up: concentration or dose not given beside the values; conditions: rat, in vivo; summary of the method: as §1
[6] = Bioavailability in rat; type: ADME, organism-based; conditions: in vivo; summary of the method: as §1
[7] = Pharmacokinetic profile-half life was evaluated in rats upon intravenous administration; type: ADME, organism-based; conditions: rat, in vivo; summary of the method: as §1
[8] = Pharmacokinetic profile Cmax was evaluated in rats; type: ADME, organism-based; conditions: rat, in vivo; summary of the method: as §1
Endothelin-1 receptor [9] = biological target: T3, Endothelin-1 receptor; experiment: Tested for binding affinity for human Endothelin A receptor by measuring its ability to displace [125I]-ET-1 from chinese hamster ovary cells(CHO); type: cell-based
[10] = biological target: T2, Endothelin receptor type B; experiment: Tested for binding affinity for human Endothelin B receptor by measuring its ability to displace [125I]-ET-3 from chinese hamster ovary cells(CHO); type: cell-based

Structure (SMILES): C=C(C)CCC[C@H]1[C@H](C(=O)O)[C@@H](c2ccc3c(c2)OCO3)CN1CC(=O)N(CCCC)CCCC
- IC50 (Endothelin-1 receptor [1]): 5.2 nM

Structure (SMILES): CCCCN(CCCC)C(=O)CN1C[C@H](c2ccc3c(c2)OCO3)[C@@H](C(=O)O)[C@@H]1CCC1CCCO1 (stereo partly specified)
- IC50 (Endothelin-1 receptor [1]): 12 nM

Structure (SMILES): CCCCN(CCCC)C(=O)CN1C[C@H](c2ccc3c(c2)OCO3)[C@@H](C(=O)O)[C@@H]1CCn1cccn1
- IC50 [2]: 42000 nM
- IC50 (Endothelin-1 receptor [3]): 1.06 nM
- IC50 (Endothelin-1 receptor [1]): 0.51 nM

Structure (SMILES): CCCCN(CCCC)C(=O)CN1C[C@H](c2ccc3c(c2)OCO3)[C@@H](C(=O)O)[C@@H]1CCCC(C)C
- IC50 (Endothelin-1 receptor [1]): 2.5 nM

Structure (SMILES): CCCCN(CCCC)C(=O)CN1C[C@H](c2ccc3c(c2)OCO3)[C@@H](C(=O)O)[C@@H]1CCc1ncco1
- IC50 (Endothelin-1 receptor [1]): 2.4 nM

Structure (SMILES): CCCCN(CCCC)C(=O)CN1C[C@H](c2ccc3c(c2)OCO3)[C@@H](C(=O)O)[C@@H]1CCN1C(=O)CCC1=O
- IC50 (Endothelin-1 receptor [1]): 5 nM

Structure (SMILES): CCCCN(CCCC)C(=O)CN1C[C@H](c2ccc3c(c2)OCO3)[C@@H](C(=O)O)[C@@H]1CCCC1OCCO1
- IC50 (Endothelin-1 receptor [1]): 7 nM

Structure (SMILES): CCCCN(CCCC)C(=O)CN1C[C@H](c2ccc3c(c2)OCO3)[C@@H](C(=O)O)[C@@H]1CCC=C1CC1
- IC50 (Endothelin-1 receptor [1]): 0.64 nM

Structure (SMILES): CCCCN(CCCC)C(=O)CN1C[C@H](c2ccc3c(c2)OCO3)[C@@H](C(=O)O)[C@@H]1CCC(C)CC (stereo partly specified)
- IC50 (Endothelin-1 receptor [1]): 16 nM

Structure (SMILES): C/C=C\C(C)(C)C[C@H]1[C@H](C(=O)O)[C@@H](c2ccc3c(c2)OCO3)CN1CC(=O)N(CCCC)CCCC
- half-life [4]: 3.58 h
- IC50 [2]: 92700 nM
- IC50 (Endothelin-1 receptor [3]): 1 nM
- AUC [5]: 2620 ng·h/mL
- bioavailability [6]: 32.2%
- half-life [7]: 1.6 h
- Cmax [8]: 1490 ng/mL

Structure (SMILES): CCCCN(CCCC)C(=O)CN1C[C@H](c2ccc3c(c2)OCO3)[C@@H](C(=O)O)[C@@H]1CCC1OCCO1
- IC50 (Endothelin-1 receptor [1]): 2.3 nM

Structure (SMILES): CCCCN(CCCC)C(=O)CN1C[C@H](c2ccc3c(c2)OCO3)[C@@H](C(=O)O)[C@@H]1CC(C)(C)C=C(C)C
- IC50 (Endothelin-1 receptor [1]): 2.7 nM

Structure (SMILES): CCCCN(CCCC)C(=O)CN1C[C@H](c2ccc3c(c2)OCO3)[C@@H](C(=O)O)[C@@H]1CCc1ccoc1
- IC50 (Endothelin-1 receptor [1]): 2.2 nM

Structure (SMILES): C/C=C\CC[C@H]1[C@H](C(=O)O)[C@@H](c2ccc3c(c2)OCO3)CN1CC(=O)N(CCCC)CCCC
- IC50 (Endothelin-1 receptor [1]): 0.78 nM

Structure (SMILES): Cc1cc2c(cc1CC(=O)c1ccsc1S(=O)(=O)Nc1onc(C)c1Cl)OCO2
- bioavailability [6]: 60%
- Ki (Endothelin-1 receptor [9]): 0.43 nM
- half-life [7]: 6.7 h
- Ki [10]: > 4300 nM

Structure (SMILES): CCCCN(CCCC)C(=O)CN1C[C@H](c2ccc3c(c2)OCO3)[C@@H](C(=O)O)[C@@H]1CC/C=C(/C)CC
- IC50 (Endothelin-1 receptor [1]): 0.86 nM

Structure (SMILES): CCCCN(CCCC)C(=O)CN1C[C@H](c2ccc3c(c2)OCO3)[C@@H](C(=O)O)[C@@H]1CCC1SCCS1
- IC50 (Endothelin-1 receptor [1]): 4.5 nM

Structure (SMILES): CCCOc1ccc2c(c1)[C@@H](c1ccc(OC)cc1OCCO)[C@H](C(=O)O)[C@H]2c1ccc2c(c1)OCO2
- bioavailability [6]: 66%
- half-life [7]: 3.3 h

Structure (SMILES): CCCCN(CCCC)C(=O)CN1C[C@H](c2ccc3c(c2)OCO3)[C@@H](C(=O)O)[C@@H]1CC(C)(C)CCC
- half-life [4]: 3.85 h
- IC50 [2]: 2800 nM
- IC50 (Endothelin-1 receptor [3]): 0.29 nM
- AUC [5]: 7060 ng·h/mL
- IC50 (Endothelin-1 receptor [1]): 1.3 nM
- bioavailability [6]: 76.8%
- half-life [7]: 2.45 h
- Cmax [8]: 1480 ng/mL

Structure (SMILES): CCCCN(CCCC)C(=O)CN1C[C@H](c2cc(OC)c3c(c2)OCO3)[C@@H](C(=O)O)[C@@H]1CC(C)(C)CCC [ABT-546]
- half-life [4]: 2.5 h
- AUC [5]: 3270 ng·h/mL
- IC50 (Endothelin-1 receptor [1]): 0.56 nM
- bioavailability [6]: 47.7%
- half-life [7]: 1.6 h
- Cmax [8]: 1690 ng/mL

Structure (SMILES): Cc1noc(NS(=O)(=O)c2cccc3c(N(C)C)cccc23)c1C [BMS-182874]
- Ki [10]: > 50000 nM

Structure (SMILES): COc1ccccc1Oc1c(NS(=O)(=O)c2ccc(C)cn2)nc(-c2ccnc(-c3nnn[nH]3)c2)nc1OCCO [CLAZOSENTAN]
- Ki (Endothelin-1 receptor [9]): 0.13 nM
- half-life [7]: 0.8 h
- Ki [10]: 175 nM

Structure (SMILES): COc1ccc(C(=O)/C(Cc2cc(OC)c(OC)c(OC)c2)=C(\C(=O)[O-])c2ccc3c(c2)OCO3)cc1.[Na+] [PD-156707 SODIUM]
- bioavailability [6]: 41%
- half-life [7]: 1 h
- Ki [10]: 139 nM
